Values joined by “and” are separate entries in the source; they are usually repeats but may differ in a detail not shown here. Equal values may be shown once.
What was measured:
Rattus norvegicus [1] = species on record: Rattus norvegicus; assay: Intestinal Calcium Transport mobilization response of Vitamin D-Deficient Rats on a low-calcium diet(amount 500 pmol); format: functional
Summary of the method: (§1)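 Vitamin D-deficient weanling male rats kept on a 0.02% Ca diet. Compound given intraperitoneally daily for 7 days in 0.1 mL of 95:5 propylene glycol/ethanol; controls got vehicle. Killed 24 h after the last dose. Intestinal Ca transport by everted sac (proximal 10 cm), reported as S/M ratio. At least 5 rats/group; mean ± SEM; Student's t-test.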

Rattus norvegicus [2] = species on record: Rattus norvegicus; assay: Support of Intestinal Calcium Transport mobilization response of Vitamin D-Deficient Rats on a low-calcium diet(amount 130 pmol); format: functional; summary of the method: as §1
Rattus norvegicus [3] = species on record: Rattus norvegicus; assay: Support of Intestinal Calcium Transport mobilization response of Vitamin D-Deficient Rats on a low-calcium diet(amount 260 pmol); format: functional; summary of the method: as §1
Rattus norvegicus [4] = assay: Intestinal Calcium Transport mobilization response of Vitamin D-Deficient Rats to a single Intravenous Injection of D3 (amount 260 pmol); format: functional
Summary of the method: (§2)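 Vitamin D-deficient weanling male rats, 3 weeks on a 0.47% Ca diet then 1 week on 0.02% Ca. A single intravenous dose was given in 0.1 mL of 95:5 propylene glycol/ethanol, with vehicle controls. After 24 h, the proximal 10 cm of intestine was taken for everted-sac calcium transport, expressed as serosal:mucosal (S/M) Ca ratio. At least 5 rats/group; mean ± SEM.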

Rattus norvegicus [5] = assay: Bone Calcium mobilization response of Vitamin D-Deficient Rats to a single Intravenous Injection of (amount 260 pmol); format: functional, organism-based
Summary of the method: (§3)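 Vitamin D-deficient weanling male rats, 3 weeks on a 0.47% Ca diet then 1 week on 0.02% Ca. A single intravenous dose was given in 0.1 mL of 95:5 propylene glycol/ethanol, with vehicle controls. Serum calcium was measured by automatic titrator 24 h after dosing. The rise in serum Ca on the low-Ca diet is taken as bone calcium mobilization. At least 5 rats/group; mean ± SEM.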

Rattus norvegicus [6] = species on record: Rattus norvegicus; assay: Support of Serum Calcium Transport mobilization response of Vitamin D-Deficient Rats on a low-calcium diet(amount 130 pmol); format: functional, organism-based
Summary of the method: (§4)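 Weanling male rats deficient in vitamin D, held on a low-calcium (0.02% Ca) diet, dosed intraperitoneally each day for 7 days in 0.1 mL of 95:5 propylene glycol/ethanol, with vehicle controls. Serum calcium was measured by automatic titrator 24 h after the last dose as the index of bone calcium mobilization. At least 5 rats/group; mean ± SEM; Student's t-test.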

Rattus norvegicus [7] = species on record: Rattus norvegicus; assay: Support of Serum Calcium Transport mobilization response of Vitamin D-Deficient Rats on a low-calcium diet(amount 260 pmol); format: functional, organism-based; summary of the method: as §4
Rattus norvegicus [8] = species on record: Rattus norvegicus; assay: Serum Calcium Transport mobilization response of Vitamin D-Deficient Rats on a low-calcium diet(amount 500 pmol); format: functional, organism-based; summary of the method: as §4
Rattus norvegicus [9] = species on record: Rattus norvegicus; assay: Support of Intestinal Calcium Transport mobilization response of Vitamin D-Deficient Rats on a low-calcium diet(amount 1300 pmol); format: functional; summary of the method: as §1
Rattus norvegicus [10] = species on record: Rattus norvegicus; assay: Support of Intestinal Calcium Transport mobilization response of Vitamin D-Deficient Rats on a low-calcium diet(amount 650 pmol); format: functional; summary of the method: as §1
Rattus norvegicus [11] = assay: Intestinal Calcium Transport mobilization response of Vitamin D-Deficient Rats to a single Intravenous Injection amount 260 pmol); format: functional; summary of the method: as §2
Rattus norvegicus [12] = assay: Bone Calcium mobilization response of Vitamin D-Deficient Rats to a single Intravenous Injection (amount 260 pmol); format: functional, organism-based; summary of the method: as §3
Rattus norvegicus [13] = species on record: Rattus norvegicus; assay: Support of Serum Calcium Transport mobilization response of Vitamin D-Deficient Rats on a low-calcium diet(amount 1300 pmol); format: functional, organism-based; summary of the method: as §4
Rattus norvegicus [14] = species on record: Rattus norvegicus; assay: Support of Serum Calcium Transport mobilization response of Vitamin D-Deficient Rats on a low-calcium diet(amount 650 pmol); format: functional, organism-based; summary of the method: as §4
Rattus norvegicus [15] = species on record: Rattus norvegicus; assay: Support of Intestinal Calcium Transport mobilization response of Vitamin D-Deficient Rats on a low-calcium diet(amount 500 pmol); format: functional; summary of the method: as §1
Rattus norvegicus [16] = species on record: Rattus norvegicus; assay: Support of Intestinal Calcium Transport mobilization response of Vitamin D-Deficient Rats on a low-calcium diet(amount 1000 pmol); format: functional; summary of the method: as §1
Rattus norvegicus [17] = species on record: Rattus norvegicus; assay: Support of Serum Calcium Transport mobilization response of Vitamin D-Deficient Rats on a low-calcium diet(amount 1000 pmol); format: functional, organism-based; summary of the method: as §4
Rattus norvegicus [18] = species on record: Rattus norvegicus; assay: Support of Serum Calcium Transport mobilization response of Vitamin D-Deficient Rats on a low-calcium diet(amount 500 pmol); format: functional, organism-based; summary of the method: as §4

Row | SMILES | Ca2+ transport (Rattus norvegicus [1]) | Ca2+ transport (Rattus norvegicus [2]) | Ca2+ transport (Rattus norvegicus [3]) | Ca2+ transport (Rattus norvegicus [4]) | Serum Ca2+ (Rattus norvegicus [5]) | Serum Ca2+ (Rattus norvegicus [6]) | Serum Ca2+ (Rattus norvegicus [7]) | Serum Ca2+ (Rattus norvegicus [8]) | Ca2+ transport (Rattus norvegicus [9]) | Ca2+ transport (Rattus norvegicus [10]) | Ca2+ transport (Rattus norvegicus [11]) | Serum Ca2+ (Rattus norvegicus [12]) | Serum Ca2+ (Rattus norvegicus [13]) | Serum Ca2+ (Rattus norvegicus [14]) | Ca2+ transport (Rattus norvegicus [15]) | Ca2+ transport (Rattus norvegicus [16]) | Serum Ca2+ (Rattus norvegicus [17]) | Serum Ca2+ (Rattus norvegicus [18])
1 | C=C1/C(=C\C=C2/CCC[C@]3(C)[C@@H]([C@H](C)CCCC(C)(C)O)CC[C@@H]23)C[C@@H](O)C[C@@H]1O [CALCITRIOL] | 5.7 | 6.8 | 7.6 | 5 | 4.8 | 5.8 | 5.4 and 7.1 | 5.5 |  |  |  |  |  |  |  |  |  | 
2 | C=C1/C(=C\C=C2/CCC[C@@H]3C([C@H](C)CCCC(C)(C)O)CC[C@@H]23)C[C@@H](O)C[C@@H]1O (some centres undefined) | 4.1 |  |  |  |  |  |  | 5.1 | 5.5 | 5.4 | 3.9 | 4.4 | 5.6 | 5.2 |  |  |  | 
3 | C[C@H](CCCC(C)(C)O)C1CC[C@H]2/C(=C/C=C3C[C@@H](O)C[C@H](O)C3)CCC[C@H]12 (some centres undefined) |  | 3.7 | 4.8 |  |  | 4.8 | 4.9 |  |  |  |  |  |  |  | 6.2 | 6.9 | 5.5 | 5.6

Reference: ChEMBL document CHEMBL1129387, “Synthesis and biological activity of 1 alpha, 25-dihydroxy-18-norvitamin D3 and 1 alpha, 25-dihydroxy-18,19-dinorvitamin D3” (1996)
